# Assay results: ChEMBL document CHEMBL2375244 (J Med Chem, 2013)
# Activity calls are given as the source filed them. No cut-off for these calls is given here.
# Assays:
# [1] = test system: A673; experiment: Cytotoxicity against human A673 cells after 72 hrs by resazurin/resorufin-based fluorescence assay; type: functional, cell-based; settings: A673, 72 h
# [2] = target: Dual specificity tyrosine-phosphorylation-regulated kinase 1A (Homo sapiens) (UniProt Q13627); experiment: Inhibition of human DYRK1A at 0.1 uM incubated for 15 mins prior to substrate addition measured after 90 mins by P33-radiolabeled assay relative to control
# [3] = test system: A673; experiment: Induction of apoptosis in human A673 cells assessed as caspase-3 activation at 0.05 uM to 5 uM after 24 hrs by luminescence assay relative to control; type: functional
# Procedure, shortened: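 Caspase-3/7 activation measured with a Caspase-Glo 3/7 luminescent assay. Cells were plated as for the high-throughput viability assay and exposed for 24 h to serial dilutions. EC50 was obtained from the dose-response.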
# [4] = test system: T47D; experiment: Cytotoxicity against human T47D cells after 72 hrs by resazurin/resorufin-based fluorescence assay; type: functional, cell-based
# [5] = test system: MDA-MB-468; experiment: Cytotoxicity against human MDA-MB-468 cells after 72 hrs by MTT assay; type: functional, cell-based; settings: MDA-MB-468, 72 h
# Procedure, shortened: (§1)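 Cells kept in RPMI or DMEM with 10% FBS at 37 °C, 5% CO₂ and allowed to attach overnight; 72 h with increasing inhibitor concentrations; then 1 mg/mL MTT for 3 h, DMSO solubilisation, OD read at 540 nm. Testis lines had culture conditions adapted to them. Dose-response in triplicate, 9 concentrations between 0.02 and 100 μM, averaged.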
# [6] = test system: U-266; experiment: Cytotoxicity against human U266 cells after 72 hrs by resazurin/resorufin-based fluorescence assay; type: functional, cell-based; settings: U-266, 72 h
# [7] = target: CDK2/Cyclin A1 (Homo sapiens, UniProt P24941); experiment: Inhibition of CDK2/Cyclin A1 (unknown origin)-mediated phosphorylation of peptide substrate incubated for 15 mins prior to substrate addition measured after 90 mins by P33-radiolabeled assay; type: protein-complex assay
# [8] = Cytotoxicity against human RPMI18226 cells after 72 hrs by resazurin/resorufin-based fluorescence assay; type: functional, cell-based; settings: RPMI18226, 72 h
# [9] = target: Cyclin-dependent kinase 2 (Homo sapiens) (UniProt P24941); experiment: Inhibition of CDK2-mediated Rb phosphorylation at Ser 807/811 in human A673 cells at 0.25 uM after 24 hrs by immunoblotting analysis; type: cell-based
# Procedure, shortened: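 Asynchronously growing A-673 cells at ~70% confluence were exposed for 24 h to increasing concentrations, then lysed. 50 μg protein per lane on 10% SDS-PAGE, transferred to nitrocellulose. Phospho-Rb Ser807/811 antibody, with β-actin as loading control, detected with fluorescent secondary antibodies on an infrared scanner.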
# [10] = target: CDK6/cyclin D3 (Homo sapiens) (UniProt P30281+Q00534); experiment: Inhibition of human CDK6/Cyclin D3 at 0.1 uM incubated for 15 mins prior to substrate addition measured after 90 mins by P33-radiolabeled assay relative to control; type: protein-complex assay
# [11] = Cytotoxicity against human NCI-H929 cells after 72 hrs by resazurin/resorufin-based fluorescence assay; type: functional, cell-based; settings: NCI-H929, 72 h
# [12] = test system: BT-549; experiment: Cytotoxicity against human BT549 cells after 72 hrs by resazurin/resorufin-based fluorescence assay; type: functional, cell-based; settings: BT-549, 72 h
# Procedure, shortened: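 CellTiter-Blue viability: 1200 cells per well seeded, incubated overnight at 37 °C, 5% CO₂; drugs serially diluted 2:3 in medium, four replicate wells per concentration plus four diluent-only control wells; 72 h exposure; resazurin reduction to resorufin read by fluorescence (579 nm ex/584 nm em). IC50 is the average of three data sets, each using nine concentrations between 0.004 μM and 12.5 μM.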
# [13] = target: Cyclin-dependent kinase 4/cyclin D1 (Homo sapiens) (UniProt P11802+P24385); experiment: Inhibition of human CDK4/Cyclin D1 at 0.1 uM incubated for 15 mins prior to substrate addition measured after 90 mins by P33-radiolabeled assay relative to control; type: protein-complex assay
# [14] = target: Cyclin-dependent kinase 2 (Homo sapiens) (UniProt P24941); experiment: Inhibition of CDK2-mediated Rb phosphorylation at Ser 807/811 in human NCI-H929 cells at […] after 24 hrs by immunoblotting analysis; type: cell-based
# [15] = target: CDK1/Cyclin A (Homo sapiens) (UniProt P06493+P20248); experiment: Inhibition of human CDK1/Cyclin A at 0.1 uM incubated for 15 mins prior to substrate addition measured after 90 mins by P33-radiolabeled assay relative to control; type: protein-complex assay
# Chain of CDK1/Cyclin A (Homo sapiens) (P06493 whole entry, looked up): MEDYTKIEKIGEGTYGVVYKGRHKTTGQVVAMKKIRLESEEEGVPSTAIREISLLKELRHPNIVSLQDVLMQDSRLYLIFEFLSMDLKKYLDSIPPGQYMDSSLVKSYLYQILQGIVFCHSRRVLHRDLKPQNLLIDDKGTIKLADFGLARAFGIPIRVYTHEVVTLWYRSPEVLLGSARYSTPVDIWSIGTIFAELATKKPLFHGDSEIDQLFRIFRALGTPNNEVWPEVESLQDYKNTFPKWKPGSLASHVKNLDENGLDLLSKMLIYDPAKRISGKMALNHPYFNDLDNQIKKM
# Chain of CDK1/Cyclin A (Homo sapiens) (P20248 whole entry, looked up): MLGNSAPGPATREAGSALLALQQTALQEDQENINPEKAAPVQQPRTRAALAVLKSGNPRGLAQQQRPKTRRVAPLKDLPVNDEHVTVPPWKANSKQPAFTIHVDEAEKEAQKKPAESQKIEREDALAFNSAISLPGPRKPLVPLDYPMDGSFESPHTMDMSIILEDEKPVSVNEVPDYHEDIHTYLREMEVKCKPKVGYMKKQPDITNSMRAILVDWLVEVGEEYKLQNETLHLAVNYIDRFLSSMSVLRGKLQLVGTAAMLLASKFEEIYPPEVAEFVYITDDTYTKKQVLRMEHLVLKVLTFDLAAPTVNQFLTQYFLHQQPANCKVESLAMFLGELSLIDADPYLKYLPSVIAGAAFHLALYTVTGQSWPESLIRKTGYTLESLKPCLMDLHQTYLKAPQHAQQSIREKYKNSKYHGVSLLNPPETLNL
# [16] = target: Cyclin-dependent kinase 4/cyclin D1 (Homo sapiens, UniProt P11802); experiment: Inhibition of CDK4/Cyclin D1 (unknown origin)-mediated phosphorylation of peptide substrate incubated for 15 mins prior to substrate addition measured after 90 mins by P33-radiolabeled assay; type: protein-complex assay
# Chain of Cyclin-dependent kinase 4/cyclin D1 (P11802 whole entry): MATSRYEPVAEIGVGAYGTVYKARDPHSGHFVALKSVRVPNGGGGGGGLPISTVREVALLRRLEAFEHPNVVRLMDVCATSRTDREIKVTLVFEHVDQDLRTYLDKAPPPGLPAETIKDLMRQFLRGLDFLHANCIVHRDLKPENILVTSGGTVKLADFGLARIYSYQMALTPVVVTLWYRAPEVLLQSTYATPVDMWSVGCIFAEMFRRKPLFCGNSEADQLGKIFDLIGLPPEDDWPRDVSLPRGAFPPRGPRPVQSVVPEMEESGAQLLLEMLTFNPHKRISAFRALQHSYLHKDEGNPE
# Chain of Cyclin-dependent kinase 4/cyclin D1 (P24385 whole entry, further chain): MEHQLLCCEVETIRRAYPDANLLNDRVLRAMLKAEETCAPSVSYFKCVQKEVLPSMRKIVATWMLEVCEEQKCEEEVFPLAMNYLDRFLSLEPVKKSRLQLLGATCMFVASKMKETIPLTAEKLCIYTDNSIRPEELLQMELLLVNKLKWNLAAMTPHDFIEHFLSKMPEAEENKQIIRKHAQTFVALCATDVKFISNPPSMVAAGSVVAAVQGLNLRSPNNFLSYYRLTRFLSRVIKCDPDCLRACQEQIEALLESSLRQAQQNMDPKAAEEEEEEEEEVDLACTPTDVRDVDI
# [17] = target: Cyclin-dependent kinase 5/CDK5 activator 1 (Homo sapiens, UniProt Q00535); experiment: Inhibition of CDK5/P25 (unknown origin)-mediated phosphorylation of peptide substrate incubated for 15 mins prior to substrate addition measured after 90 mins by P33-radiolabeled assay; type: protein-complex assay
# Chain of Cyclin-dependent kinase 5/CDK5 activator 1 (Q00535 whole entry): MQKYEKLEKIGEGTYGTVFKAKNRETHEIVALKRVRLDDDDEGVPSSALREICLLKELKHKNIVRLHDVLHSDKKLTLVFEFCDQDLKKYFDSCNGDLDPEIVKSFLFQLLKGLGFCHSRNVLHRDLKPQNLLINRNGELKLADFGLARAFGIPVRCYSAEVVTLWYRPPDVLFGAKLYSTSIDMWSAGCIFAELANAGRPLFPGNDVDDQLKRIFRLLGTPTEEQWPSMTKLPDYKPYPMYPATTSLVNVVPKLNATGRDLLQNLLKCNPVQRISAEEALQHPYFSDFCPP
# Chain of Cyclin-dependent kinase 5/CDK5 activator 1 (Q15078 whole entry, further chain): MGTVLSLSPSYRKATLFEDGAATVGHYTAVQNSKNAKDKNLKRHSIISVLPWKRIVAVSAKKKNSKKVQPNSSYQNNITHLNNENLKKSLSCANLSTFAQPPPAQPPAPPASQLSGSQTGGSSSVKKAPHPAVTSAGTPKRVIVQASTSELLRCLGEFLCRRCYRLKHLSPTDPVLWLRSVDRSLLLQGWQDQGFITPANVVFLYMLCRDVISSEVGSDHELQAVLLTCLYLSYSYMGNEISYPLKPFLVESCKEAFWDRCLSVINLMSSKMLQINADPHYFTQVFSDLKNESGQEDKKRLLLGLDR
# [18] = target: T1, CDK2/Cyclin A2 (Homo sapiens, UniProt P24941); experiment: Inhibition of CDK2/Cyclin A (unknown origin)-mediated phosphorylation of peptide substrate incubated for 15 mins prior to substrate addition measured after 90 mins by P33-radiolabeled assay; type: protein-complex assay
# [19] = target: T1, CDK2/Cyclin A2; experiment: Inhibition of human CDK2/Cyclin A2 using PKTPKKAKKL as substrate by fluorescence assay; type: protein-complex assay
# [20] = Cytotoxicity against mouse GC-1 cells after 72 hrs by MTT assay; type: functional, cell-based; settings: GC-1, 72 h; procedure, shortened: as §1
# [21] = test system: SW872; experiment: Cytotoxicity against human SW872 cells after 72 hrs by resazurin/resorufin-based fluorescence assay; type: functional, cell-based; settings: SW872, 72 h
# [22] = target: CDK9/Cyclin K (Homo sapiens, UniProt P50750); experiment: Inhibition of CDK9/Cyclin K (unknown origin)-mediated phosphorylation of peptide substrate incubated for 15 mins prior to substrate addition measured after 90 mins by P33-radiolabeled assay; type: protein-complex assay
# Chain of CDK9/Cyclin K (P50750 whole entry): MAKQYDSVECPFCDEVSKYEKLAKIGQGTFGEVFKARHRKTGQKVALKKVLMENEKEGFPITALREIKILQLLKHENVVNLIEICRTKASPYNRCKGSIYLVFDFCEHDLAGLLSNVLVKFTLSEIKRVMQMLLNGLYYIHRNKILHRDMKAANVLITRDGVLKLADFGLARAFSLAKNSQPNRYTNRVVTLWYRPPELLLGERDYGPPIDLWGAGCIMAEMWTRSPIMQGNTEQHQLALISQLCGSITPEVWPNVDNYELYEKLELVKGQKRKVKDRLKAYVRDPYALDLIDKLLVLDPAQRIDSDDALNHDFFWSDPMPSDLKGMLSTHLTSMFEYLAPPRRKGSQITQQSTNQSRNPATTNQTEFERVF
# Chain of CDK9/Cyclin K (O75909 whole entry, further chain): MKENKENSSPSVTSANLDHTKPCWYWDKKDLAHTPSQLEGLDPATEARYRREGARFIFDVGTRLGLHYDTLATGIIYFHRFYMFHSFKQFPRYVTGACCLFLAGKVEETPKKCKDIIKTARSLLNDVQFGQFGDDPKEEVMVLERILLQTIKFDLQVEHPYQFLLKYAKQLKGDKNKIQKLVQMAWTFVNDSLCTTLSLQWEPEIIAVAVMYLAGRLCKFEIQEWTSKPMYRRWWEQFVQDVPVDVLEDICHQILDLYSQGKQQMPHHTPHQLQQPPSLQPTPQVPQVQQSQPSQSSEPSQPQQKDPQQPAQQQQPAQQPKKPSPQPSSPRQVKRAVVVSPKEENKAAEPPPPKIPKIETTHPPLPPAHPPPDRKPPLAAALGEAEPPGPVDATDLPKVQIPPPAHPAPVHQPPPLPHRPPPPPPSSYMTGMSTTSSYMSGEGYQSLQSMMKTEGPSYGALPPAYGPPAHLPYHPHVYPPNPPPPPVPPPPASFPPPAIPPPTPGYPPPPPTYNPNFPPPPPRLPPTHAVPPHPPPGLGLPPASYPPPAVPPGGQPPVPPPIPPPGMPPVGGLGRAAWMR
# Procedure, shortened: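 Radiometric (P33) kinase assay run by a contract lab on CDK–cyclin complexes. Inhibitor tested in duplicate at 0.05 nM to 1000 nM with ATP at 10 μM. […] For the in-house assays, IC50 was obtained by Hill-equation fitting.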
# [23] = target: CDK6/cyclin D1 (Homo sapiens) (UniProt P24385+Q00534); experiment: Inhibition of human CDK6/Cyclin D1 at 0.1 uM incubated for 15 mins prior to substrate addition measured after 90 mins by P33-radiolabeled assay relative to control; type: protein-complex assay
# [24] = Cytotoxicity against mouse GC-2 cells after 72 hrs by MTT assay; type: functional, cell-based; settings: GC-2, 72 h; procedure, shortened: as §1
# [25] = target: Cyclin-dependent kinase 1/cyclin B1 (Homo sapiens) (UniProt P06493+P14635); experiment: Inhibition of human CDK1/Cyclin B at 0.1 uM incubated for 15 mins prior to substrate addition measured after 90 mins by P33-radiolabeled assay relative to control; type: protein-complex assay
# Chain of Cyclin-dependent kinase 1/cyclin B1 (Homo sapiens) (P06493 whole entry, looked up): as the sequence (P06493 whole entry, looked up) above
# Chain of Cyclin-dependent kinase 1/cyclin B1 (Homo sapiens) (P14635 whole entry, looked up): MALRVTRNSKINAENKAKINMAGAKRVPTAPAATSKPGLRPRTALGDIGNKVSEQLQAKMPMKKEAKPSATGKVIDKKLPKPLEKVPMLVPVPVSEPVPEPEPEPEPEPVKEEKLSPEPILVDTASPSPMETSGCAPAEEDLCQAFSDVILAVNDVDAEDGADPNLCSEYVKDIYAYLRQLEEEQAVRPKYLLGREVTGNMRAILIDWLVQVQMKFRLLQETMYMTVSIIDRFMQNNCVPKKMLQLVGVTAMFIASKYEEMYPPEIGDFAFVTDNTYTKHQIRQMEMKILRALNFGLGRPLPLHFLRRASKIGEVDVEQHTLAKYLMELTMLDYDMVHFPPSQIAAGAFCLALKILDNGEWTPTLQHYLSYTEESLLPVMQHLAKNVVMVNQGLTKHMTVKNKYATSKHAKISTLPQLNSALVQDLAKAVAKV
# [26] = target: Dual specificity protein kinase CLK2 (Homo sapiens) (UniProt P49760); experiment: Inhibition of human CLK2 at 0.1 uM incubated for 15 mins prior to substrate addition measured after 90 mins by P33-radiolabeled assay relative to control
# Chain of Dual specificity protein kinase CLK2 (Homo sapiens) (P49760 whole entry, looked up): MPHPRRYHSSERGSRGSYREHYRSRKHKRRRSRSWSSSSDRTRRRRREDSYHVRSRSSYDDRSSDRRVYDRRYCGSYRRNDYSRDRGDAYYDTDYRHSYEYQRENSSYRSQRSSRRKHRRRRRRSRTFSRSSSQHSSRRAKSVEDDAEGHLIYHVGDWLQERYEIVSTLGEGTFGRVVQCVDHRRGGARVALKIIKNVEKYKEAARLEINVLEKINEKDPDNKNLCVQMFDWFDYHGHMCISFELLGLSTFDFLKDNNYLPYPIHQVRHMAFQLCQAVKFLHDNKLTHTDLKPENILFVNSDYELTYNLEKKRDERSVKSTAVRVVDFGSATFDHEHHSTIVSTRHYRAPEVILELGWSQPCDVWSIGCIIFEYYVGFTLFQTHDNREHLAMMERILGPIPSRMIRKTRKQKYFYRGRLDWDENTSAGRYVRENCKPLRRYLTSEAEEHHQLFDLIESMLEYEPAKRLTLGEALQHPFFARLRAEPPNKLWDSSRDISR
# [27] = target: Dual specificity protein kinase CLK1 (Homo sapiens) (UniProt P49759); experiment: Inhibition of human CLK1 at 0.1 uM incubated for 15 mins prior to substrate addition measured after 90 mins by P33-radiolabeled assay relative to control
# Chain of Dual specificity protein kinase CLK1 (Homo sapiens) (P49759 whole entry, looked up): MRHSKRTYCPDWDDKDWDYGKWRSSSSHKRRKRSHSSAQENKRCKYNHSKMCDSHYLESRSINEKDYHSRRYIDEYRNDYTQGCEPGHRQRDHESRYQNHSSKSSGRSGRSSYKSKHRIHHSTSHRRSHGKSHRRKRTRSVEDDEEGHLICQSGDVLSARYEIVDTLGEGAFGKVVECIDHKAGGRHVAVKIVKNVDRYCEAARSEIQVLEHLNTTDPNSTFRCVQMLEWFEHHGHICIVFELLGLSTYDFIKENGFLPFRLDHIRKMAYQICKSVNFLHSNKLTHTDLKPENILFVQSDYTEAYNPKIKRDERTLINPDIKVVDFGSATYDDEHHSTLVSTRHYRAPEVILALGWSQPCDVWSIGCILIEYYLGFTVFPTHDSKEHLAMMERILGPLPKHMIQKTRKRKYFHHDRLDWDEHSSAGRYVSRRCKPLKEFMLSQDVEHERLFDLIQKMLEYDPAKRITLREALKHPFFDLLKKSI
compound,measurement,setting,value
Nc1nc(Nc2ccc(S(N)(=O)=O)cc2)sc1C(=O)c1ccccc1[N+](=O)[O-],IC50,[1],270 nM
same,inhibition,[2],50%
same,Activity,[3],196%
same,IC50,[4],500 nM
same,IC50,[5],300 nM
same,IC50,[6],1800 nM
same,IC50,[7],1.8 nM
same,IC50,[8],> 10000 nM
same,inhibition,[9],Active
same,inhibition,[10],85%
same,IC50,[11],1600 nM
same,IC50,[12],> 10000 nM
same,inhibition,[13],80%
same,inhibition,[14],Active
same,inhibition,[15],70%
same,IC50,[16],4 nM
same,IC50,[17],1.5 nM
same,IC50,[18],1.1 nM
same,IC50,[19],20 nM
same,IC50,[20],20000 nM
same,IC50,[21],6900 nM
same,IC50,[22],13 nM
same,inhibition,[23],80%
same,IC50,[24],9000 nM
same,inhibition,[25],90%
same,inhibition,[26],60%
same,inhibition,[27],50%
